Reference: ChEMBL document CHEMBL1687758, “Azithromycin alters macrophage phenotype and pulmonary compartmentalization during lung infection with Pseudomonas” (2010)
Calls of active or inactive are those of the source. The rule behind the calls is not given here.

Legend:
Mus musculus [1] = experiment: Immunomodulatory activity in Pseudomonas aeruginosa M57-15 infected C57BL/6 mouse lung assessed as CD11b+c- cell expression level in lung digest at 0.16 g/kg, po measured after 14 days by flow cytometry (reference value: 21.97 +/- 3.51 %); type: functional
How it was run: (§1)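 Oral gavage of 0.16 g/kg daily (2% methylcellulose vehicle) began 4 days before intratracheal bead infection (1 × 105 to 2 × 10^5 CFU). On days 3, 7 and 14, cells were taken from lavage (0.3 mM EDTA buffer) and from collagenase/DNase lung digest (1 h, 37°C). Cells were stained for CD11b, CD11c, Gr-1, CD4, CD80, MHC-II and MR, with more than 50,000 events acquired. Counts were gated percent × manual cell count.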

Mus musculus [2] = experiment: Immunomodulatory activity in Pseudomonas aeruginosa M57-15 infected C57BL/6 mouse lung assessed as decrease of IL-12p70 production in CD11b+ cells in lung lavage fluid at 0.16 g/kg, po measured after 7 days by flow cytometry; type: functional, organism-based
How it was run: (§2)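 The first 1-ml lavage wash was frozen at −80°C. Samples diluted 5-fold were incubated 3 h at room temperature with capture beads for a cytometric bead array (IL-12p70, CCL2, TNF-α, IL-10, IFN-γ, IL-6) plus a PE-conjugated detection antibody. Fluorescence was read by flow cytometry against standard curves. Mice had daily oral 0.16 g/kg from 4 days before intratracheal infection.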

Mus musculus [3] = experiment: Immunomodulatory activity in Pseudomonas aeruginosa M57-15 infected C57BL/6 mouse lung assessed as CD11b-c+ cell expression level in lung lavage fluid at 0.16 g/kg, po measured after 14 days by flow cytometry (reference value: 72.38 +/- 13.69 %); type: functional; how it was run: as §1
Mus musculus [4] = experiment: Immunomodulatory activity in Pseudomonas aeruginosa M57-15 infected C57BL/6 mouse lung assessed as CD11b+c- cell expression level in lung digest at 0.16 g/kg, po measured after 7 days by flow cytometry (reference value: 17.07 +/- 4.84 %); type: functional; how it was run: as §1
Mus musculus [5] = experiment: Immunomodulatory activity in Pseudomonas aeruginosa M57-15 infected C57BL/6 mouse lung assessed as CD11b+c+ cell expression level in lung lavage fluid at 0.16 g/kg, po measured after 7 days by flow cytometry (reference value: 1.51 +/- 1.53 %); type: functional; how it was run: as §1
Mus musculus [6] = experiment: Immunomodulatory activity in Pseudomonas aeruginosa M57-15 infected C57BL/6 mouse lung assessed as CD11b+c- cell expression level in lung lavage fluid at 0.16 g/kg, po measured after 3 days by flow cytometry (reference value: 1.20 +/- 0.41 %); type: functional; how it was run: as §1
Mus musculus [7] = experiment: Immunomodulatory activity in Pseudomonas aeruginosa M57-15 infected C57BL/6 mouse lung assessed as CD11b+c- cell expression level in lung lavage fluid at 0.16 g/kg, po measured after 7 days by flow cytometry (reference value: 1.13 +/- 0.30 %); type: functional; how it was run: as §1
Mus musculus [8] = experiment: Immunomodulatory activity in Pseudomonas aeruginosa M57-15 infected C57BL/6 mouse lung assessed as CD11b-c+ cell expression level in lung lavage fluid at 0.16 g/kg, po measured after 3 days by flow cytometry (reference value: 47.01 +/- 33.74 %); type: functional; how it was run: as §1
Pseudomonas aeruginosa [9] = experiment: Antibacterial activity against Pseudomonas aeruginosa M57-15 infected in C57BL/6 mouse assessed as effect on host weight loss at 0.16 g/kg, po measured up to 14 days; type: functional, organism-based
How it was run: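 Dosing was 0.16 g/kg daily by oral gavage in 2% methylcellulose, or vehicle, from 4 days before intratracheal bead infection (1 × 105 to 2 × 10^5 CFU). Body weight was followed over the study and compared with a sham-infected group. Groups had 3 to 6 mice, and each experiment was repeated at least three times.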

Mus musculus [10] = experiment: Immunomodulatory activity in Pseudomonas aeruginosa M57-15 infected C57BL/6 mouse lung assessed as increase of MHC2 expression in CD11b+ Gr1+ cells in alveolar space at 0.16 g/kg, po measured after 7 days by flow cytometry; type: functional, organism-based; how it was run: as §1
Mus musculus [11] = experiment: Immunomodulatory activity in Pseudomonas aeruginosa M57-15 infected C57BL/6 mouse lung assessed as CD11b+c+ cell expression level in lung digest at 0.16 g/kg, po measured after 7 days by flow cytometry (reference value: 5.16 +/- 1.09 %); type: functional; how it was run: as §1
Mus musculus [12] = experiment: Immunomodulatory activity in Pseudomonas aeruginosa M57-15 infected C57BL/6 mouse lung assessed as increase of CD80 expression in CD11b+ Gr1+ cells in alveolar space at 0.16 g/kg, po measured after 7 days by flow cytometry; type: functional, organism-based; how it was run: as §1
Mus musculus [13] = experiment: Immunomodulatory activity in Pseudomonas aeruginosa M57-15 infected C57BL/6 mouse lung assessed as increase of CD4+ T cell in alveolar space at 0.16 g/kg, po measured after 7 days by flow cytometry; type: functional, organism-based; how it was run: as §1
Mus musculus [14] = experiment: Immunomodulatory activity in Pseudomonas aeruginosa M57-15 infected C57BL/6 mouse lung assessed as decrease of TNFalpha production in CD11b+ cells in lung digest at 0.16 g/kg, po measured after 7 days by flow cytometry; type: functional, organism-based
How it was run: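 Lung digest cells (2 × 106) were stimulated for 4 h with 50 ng/ml PMA and 500 ng/ml ionomycin plus 10 μg/ml brefeldin A. They were surface-stained for CD11b/CD11c, fixed in 4% formalin, permeabilized with 0.05% saponin, Fc-blocked, and stained for intracellular TNF-α and IL-10 for flow cytometry. Mice were dosed at 0.16 g/kg by daily oral gavage from 4 days before infection.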

Mus musculus [15] = experiment: Immunomodulatory activity in Pseudomonas aeruginosa M57-15 infected C57BL/6 mouse lung assessed as increase of mannose receptor expression in lung digest at 0.16 g/kg, po measured after 7 days by flow cytometry; type: functional, organism-based; how it was run: as §1
Mus musculus [16] = experiment: Immunomodulatory activity in Pseudomonas aeruginosa M57-15 infected C57BL/6 mouse lung assessed as decrease of IL-6 production in CD11b+ cells in lung lavage fluid at 0.16 g/kg, po measured after 7 days by flow cytometry; type: functional, organism-based; how it was run: as §2
Mus musculus [17] = experiment: Immunomodulatory activity in Pseudomonas aeruginosa M57-15 infected C57BL/6 mouse lung assessed as CD11b+c+ cell expression level in lung digest at 0.16 g/kg, po measured after 3 days by flow cytometry (reference value: 8.63 +/- 0.53 %); type: functional; how it was run: as §1
Mus musculus [18] = experiment: Immunomodulatory activity in Pseudomonas aeruginosa M57-15 infected C57BL/6 mouse lung assessed as CD11b-c+ cell expression level in lung digest at 0.16 g/kg, po measured after 14 days by flow cytometry (reference value: 23.93 +/- 4.10 %); type: functional; how it was run: as §1
Pseudomonas aeruginosa [19] = experiment: Antibacterial activity against Pseudomonas aeruginosa M57-15 infected in C57BL/6 mouse assessed as increase of host survival time at 0.16 g/kg, po measured up to 14 days; type: functional, organism-based
How it was run: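 For survival, mice received 1.3 × 10^6 CFU (1× LD50) intratracheally in agarose beads under isoflurane. Daily oral gavage of 0.16 g/kg in 2% methylcellulose, or vehicle, began 4 days before infection. Survival curves were compared by log-rank.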

Mus musculus [20] = experiment: Immunomodulatory activity in Pseudomonas aeruginosa M57-15 infected C57BL/6 mouse lung assessed as increase of arginase activity in lung digest at 0.16 g/kg, po measured after 7 days
Mus musculus [21] = experiment: Immunomodulatory activity in Pseudomonas aeruginosa M57-15 infected C57BL/6 mouse lung assessed as increase of total cells in lung digest at 0.16 g/kg, po measured by flow cytometry
Mus musculus [22] = experiment: Immunomodulatory activity in Pseudomonas aeruginosa M57-15 infected C57BL/6 mouse lung assessed as CD11b+c- cell expression level in lung lavage fluid at 0.16 g/kg, po measured after 14 days by flow cytometry (reference value: 1.15 +/- 0.62 %); type: functional; how it was run: as §1
Mus musculus [23] = experiment: Immunomodulatory activity in Pseudomonas aeruginosa M57-15 infected C57BL/6 mouse lung assessed as decrease of CCL2 production in CD11b+ cells in lung lavage fluid at 0.16 g/kg, po measured after 7 days by flow cytometry; type: functional, organism-based; how it was run: as §2

For `CC[C@H]1OC(=O)[C@H](C)[C@@H](O[C@H]2C[C@@](C)(OC)[C@@H](O)[C@H](C)O2)[C@H](C)[C@@H](O[C@@H]2O[C@H](C)C[C@H](N(C)C)[C@H]2O)[C@](C)(O)C[C@@H](C)CN(C)[C@H](C)[C@@H](O)[C@]1(C)O` [AZITHROMYCIN], the Activity (Mus musculus [1]) was 15.55%, the Activity (Mus musculus [2]) was “inactive” and the Activity (Mus musculus [3]) was 46.16%. The Activity (Mus musculus [4]) was 16.83%, the Activity (Mus musculus [5]) was 21.67% and the Activity (Mus musculus [6]) was 0.42%. The Activity (Mus musculus [7]) was 13.3%, the Activity (Mus musculus [8]) was 34.84% and the Activity (Pseudomonas aeruginosa [9]) was “inactive”. For the same compound, the Activity (Mus musculus [10]) was “Active”, the Activity (Mus musculus [11]) was 17.1% and the Activity (Mus musculus [12]) was “Active”. The Activity (Mus musculus [13]) was “Active”, the Activity (Mus musculus [14]) was “Active” and the Activity (Mus musculus [15]) was “Active”. The Activity (Mus musculus [16]) was “Active”, the Activity (Mus musculus [17]) was 7.44% and the Activity (Mus musculus [18]) was 18.18%. For the same compound, the Activity (Pseudomonas aeruginosa [19]) was “inactive”, the Activity (Mus musculus [20]) was “Active” and the Activity (Mus musculus [21]) was “Active”. The Activity (Mus musculus [22]) was 2.24% and the Activity (Mus musculus [23]) was “Active”.
